Published values pooled from the literature.
Each line is one published result; the experiments were not run side by side.
Target: Phosphatidylinositol 3-kinase catalytic subunit type 3 (PIK3C3, Homo sapiens, UniProt Q8NEB9)

| SMILES | test | conditions | remaining binding |
| --- | --- | --- | --- |
| O=C(Nc1c[nH]nc1C(=O)NC1CCNCC1)c1cc(F)cc(F)c1 | binding, competition with immobilised ligand | 1 µM | 90% |
| CN(C)c1nccc(-c2cnc3ncccn23)n1 | binding | 1 µM | 48% |
| C[C@@H](c1ccc(-n2cnc3c(N)ncnc32)cc1)N1CCc2nn(C)c(Cc3ccccc3)c2C1=O | binding, competition with immobilised ligand | 0.1 µM | 76% |
| Nc1c(C(=O)NCc2ccc(C(=O)NCCCC3CCCCC3)cc2)cnn1-c1ccccc1 | cell-free assay, competition with immobilised ligand | 0.1 µM | 99% |
| O=C(c1ccc(Nc2ncc(Cl)c(-c3cc4ccccc4s3)n2)cc1)N1CCC(N2CCCC2)CC1 | binding, competition with immobilised ligand | 1 µM | 53% |
| CN(C)CC#Cc1ccc(OCCCc2sc(N3CCc4cccc(C(=O)Nc5nc6ccccc6s5)c4C3)nc2C(=O)O)c(F)c1 | cell-free assay, competition with immobilised ligand | 1 µM | 100% |
| Cc1cnc(Nc2ccc(C(=O)N3CCC(N4CCCC4)CC3)cc2)nc1-c1cc2ccccc2s1 | binding, competition with immobilised ligand | 1 µM | 14% |
| COc1ccnn2ncc(-c3ccnc(N(C)C)n3)c12 | binding | 1 µM | 96% |
| O=C(N[C@H]1CCCCC/C=C\C2C[C@@]2(C(=O)O)NC(=O)[C@@H]2C[C@@H](Oc3ccncc3)CN2C1=O)OC1CCCC1 (stereo partly drawn) | cell-free assay, competition with immobilised ligand | 1 µM | 100% |
| C[C@@H]1CCN(c2nccc(-c3cnn4ncccc34)n2)C1 | binding | 1 µM | 70% |
| COc1ncc2cc3ccccc3nc2c1C#N | cell-free assay, competition with immobilised ligand | 5 µM | 92% |
| Cc1cc(-n2nc(Cc3cc(F)cc(C(F)(F)F)c3)nc2C)ccc1C(N)=O | cell-free assay, competition with immobilised ligand | 1 µM | 100% |
| c1cnn2ncc(-c3ccnc(N4CCC45COC5)n3)c2c1 | binding | 1 µM | 48% |
| O=S(=O)(NC1CCC(c2cc(F)ccc2F)(S(=O)(=O)c2ccc(Cl)cc2)CC1)C(F)(F)F (stereo not drawn) | cell-free assay, competition with immobilised ligand | 1 µM | 100% |
| FC(F)(F)Oc1cccc(-c2cnc3ccc(-c4ccncc4)nn23)c1 | cell-free assay, competition with immobilised ligand | 5 µM | 34% |
| O=C(NCCCN1CCOCC1)c1ccc(Nc2ncc(Cl)c(-c3ccc(Cl)s3)n2)cc1 | binding, competition with immobilised ligand | 1 µM | 33% |
| COc1cnc(Nc2cccc(S(N)(=O)=O)c2)nc1N1CCN(c2ccccc2)CC1 | binding, competition with immobilised ligand | 1 µM | 76% |
| CN(CCCC(F)(F)F)c1nccc(-c2cnn3ncccc23)n1 | binding | 1 µM | 100% |
| c1cncc(-c2cccc(Nc3nccc(NC4CCCCC4)n3)c2)c1 | binding, competition with immobilised ligand | 10 µM | 21% |
| O=C(NC[C@@H]1[C@H]2CN(C(=O)OCc3cc(C(F)(F)F)cc(C(F)(F)F)c3)C[C@@H]12)c1ccc2[nH]nnc2c1 | cell-free assay, competition with immobilised ligand | 1 µM | 72% |
| N[C@H]1CCN(c2nccc(-c3cnn4ncccc34)n2)C1 | binding | 1 µM | 77% |
